Data published in paper PMC8327618 (Journal of the American Chemical Society, 2021).

Assays:
[1] = Spectroscopic characterization in 0.1 M NaOH; assay type: physicochemical; details: in 0.1M NaOH(aq); for ε: at max absorption; for Φfl: relative to fluorescein
[2] = pH titration of absorbance; assay type: physicochemical; details: for phenolic pKa (transition to the dianion): absorbance at λmax vs pH, 10 mM buffers, 150 mM NaCl, 2 μM dye
Summary of the method: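 Dichlorofluorescein dyes at 2 μM in 10 mM buffered solutions containing 150 mM NaCl, spanning pH 2.4 to 9.8 (intermediate steps 3.1–9.2); absorbance spectra recorded and normalized. Normalized absorbance at λmax plotted against pH and fitted to sigmoidal dose-response curves to obtain pKa; n = 3 independent determinations, error as ± SEM.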

HEK293T (HEK) cells = experiment: Cell permeability by fluorescence microscopy; assay type: cell-based; details: 500 nM, 20 min, 37 °C
Summary of the method: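 HEK293T cells incubated with 500 nM test compound (free acid or acetoxymethyl ester forms) for 20 min at 37 °C, washed once with HBSS, then imaged by widefield fluorescence and DIC microscopy to assess uptake.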

[3] = MTT reduction assay, cellular toxicity; assay type: cell-based

| λmax [1] [nm] | λem [1] [nm] | ε [1] | Φfl [1] | pKa of trianion formation (phosphonate, hypsochromic shift) ([2]; quantification of 5 nm hypsochromic shift with increasing pH) | uptake into cells / cell permeability (HEK293T (HEK) cells) | phenolic pKa (transition to the dianion) [2] | Molecule | cellular toxicity [3] |
| --- | --- | --- | --- | --- | --- | --- | --- | --- |
| 502 |  |  |  |  |  |  | 2’,7’-dichloro-3-carboxyfluorescein [2’,7’-dichloro-3-carboxy-fluorescein, reference compound] |  |
| 498 | 517 | 88,000 M^−1cm^−1 | 0.90 | 7.8 | no uptake |  | 2’,7’-dichloro-3-phosphonofluorescein [compound 4] | very low cellular toxicity |
| 509 | 526 | 87,000 M^−1cm^−1 | 0.89 |  |  |  | 2’,7’-dichloro-3-sulfonofluorescein [sF.Cl, reference compound] |  |
| 488 | 508 | 84,000 M^−1cm^−1 | 0.94 |  |  | 4.8 | 2’,7’-difluoro-3-phosphonofluorescein [compound 5] |  |
| 487 | 508 | 75,000 M^−1cm^−1 | 0.99 |  |  | 6.4 | O=c1ccc2c(-c3ccccc3P(=O)(O)O)c3ccc(O)cc3oc-2c1 [compound 6, 3-phosphonofluorescein] |  |
| 491 | 514 | 88,000 M^−1cm^−1 | 0.92 |  |  |  | O=C1OC2(c3ccc(O)cc3Oc3cc(O)ccc32)c2ccccc21 [fluorescein, reference compound] |  |
